TAAR1 agonist – human TAAR1 agonism | CHO RD-HGA16 TAAR1, Fluo-8 calcium fluorescence; vehicle wells 0%, saturating PEA agonist 100% | activation, % at 3 µM | 360,000 tested, 0.99% active;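 active means activation above the mean activation of all test compounds in the run plus 3 SD, cut at about 38% in these data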
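Assay system – CHO-derived RD-HGA16 cells with stable Gα16 and human TAAR1 · Compound dosing – one-point dosing at 3 µM (nominal) · Incubation – 17-24 h seeding, 75 min 37 °C dye, 30 min RT · Measured by – kinetic Fluo-8 calcium fluorescence · Control set – DMSO vehicle as 0%, PEA at EC100 as 100% · Repeats – single well for each compound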
CRFR2-BP ag – CRF-BP/CRF-R2 complex agonism; HEK293 CRF-R2/CRF-BP, calcium dye fluorescence (FLIPR); percent of saturating CRF peptide response; activation, % at 13.2 µM; 350,000 tested, 0.46% active; AID 588473;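 active means activation of at least 50%, plus an integration ratio under a set limit after plate pattern correction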;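 further: plate controls were neutral control wells without compound for no effect and CRF at EC100 for full effect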
TAAR1 antag – human TAAR1 antagonism. Q96RJ0. CHO RD-HGA16 TAAR1, Fluo-8 calcium fluorescence, antagonist. inhibition, % at 3 µM. 360,000 tested, 1.5% active. AID 624466;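 active means inhibition above a per-plate cutoff, the mean inhibition of test compounds on that plate plus 3 SD, cut at about 49% in these data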;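 further: 0% = DMSO plus EC80 beta-PEA response and 100% = DMSO alone without agonist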
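Test system – hTAAR1-expressing CHO RD-HGA16 cells, Gα16-coupled · Also added – β-PEA at EC80 concentration, post-compound challenge · Compound – 3 µM, single point · Incubation – dye loading 75 min at 37 °C, then 30 min room temperature · Measured by – Fluo-8 intracellular calcium dye fluorescence, real-time kinetic reads · Benchmarks – vehicle and agonist controls · Replicates – singlicate, one well per test compound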
CRFBP-R2 block – CRF-BP/CRF-R2 complex antagonism | HEK293 CRF-R2/CRF-BP, CRF-induced calcium fluorescence | inhibition, % at 11.8 µM | 350,000 tested, 0.59% active | AID 588475;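 active means inhibition of the ligand-induced calcium signal above about 50% at the single tested concentration, limit read from the data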
TMEM16A act – activators or potentiators of mouse TMEM16A chloride channel; Q8BHY3; HEK293 TMEM16A/YFP-H148Q/I152L, iodide quench fluorescence; active compounds read low; B-score at 10 µM; 340,000 tested, 0.3% active;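 active means fluorescence-ratio B-score plate-corrected deviation score at least 3 library SD below zero, with starting fluorescence score within 5 deviations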;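 further: channel opened by trigger with iodide after compound preincubation; score built on the fluorescence ratio of max minus min over baseline; more negative score means more quench and so TMEM16A activation or potentiation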
Target sequence (Q8BHY3 whole entry, looked up): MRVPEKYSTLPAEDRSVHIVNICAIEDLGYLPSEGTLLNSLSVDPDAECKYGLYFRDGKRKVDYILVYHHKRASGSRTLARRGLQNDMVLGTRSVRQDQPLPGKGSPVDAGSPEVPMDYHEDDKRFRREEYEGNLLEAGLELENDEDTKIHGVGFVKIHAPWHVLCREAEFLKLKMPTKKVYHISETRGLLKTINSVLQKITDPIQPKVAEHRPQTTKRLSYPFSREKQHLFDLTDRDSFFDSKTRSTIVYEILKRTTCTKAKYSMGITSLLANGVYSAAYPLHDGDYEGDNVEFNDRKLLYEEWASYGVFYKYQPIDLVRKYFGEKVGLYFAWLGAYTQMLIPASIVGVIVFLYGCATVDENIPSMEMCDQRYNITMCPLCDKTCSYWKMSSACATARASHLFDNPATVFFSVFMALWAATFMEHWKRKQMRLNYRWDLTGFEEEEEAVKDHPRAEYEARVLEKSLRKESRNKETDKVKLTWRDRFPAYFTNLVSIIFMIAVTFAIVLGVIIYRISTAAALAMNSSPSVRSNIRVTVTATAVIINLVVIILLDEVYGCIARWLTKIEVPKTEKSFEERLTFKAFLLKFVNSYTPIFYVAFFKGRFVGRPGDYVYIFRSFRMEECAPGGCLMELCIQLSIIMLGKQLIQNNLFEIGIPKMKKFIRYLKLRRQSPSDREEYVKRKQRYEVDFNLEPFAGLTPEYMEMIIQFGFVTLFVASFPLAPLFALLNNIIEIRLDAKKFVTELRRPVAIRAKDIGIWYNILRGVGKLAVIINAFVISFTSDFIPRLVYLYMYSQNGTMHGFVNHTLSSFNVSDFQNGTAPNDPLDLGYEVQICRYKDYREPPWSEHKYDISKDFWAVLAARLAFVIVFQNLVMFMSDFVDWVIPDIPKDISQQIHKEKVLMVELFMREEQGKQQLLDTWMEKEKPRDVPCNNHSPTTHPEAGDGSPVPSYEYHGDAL
TMEM16A inh – inhibitors of mouse TMEM16A calcium-activated chloride channel; 310,000 tested, 1.2% active; normalized B-score (activity score, 25-100; higher = stronger inhibition) at 10 µM; Q8BHY3; HEK293 TMEM16A/YFP iodide influx fluorescence, ionomycin; AID 588511;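 active means ratio plate-corrected score three or more library SD toward inhibition, starting fluorescence score within five deviations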;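 further: score derived from kinetic fluorescence span divided by baseline fluorescence per well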
TAAR1 ag confirm – confirmation of human TAAR1 agonists | shares compounds with TAAR1 agonist | CHO RD-HGA16 TAAR1, Fluo-8 calcium fluorescence; scaled: DMSO 0%, maximal phenethylamine 100% | activation, % at 3 µM | 2,400 tested, 82% active | AID 651783;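 active means activation above a cutoff set at the run's mean compound activation plus 3 SD, cut at about 39% in these data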
Ga16 ag counter – nonselective agonism, TAAR1 counter-screen; shares compounds with TAAR1 agonist; 2,400 tested, 50% active; activation, % at 3 µM; CHO-Ga16 parental, Fluo-8 calcium fluorescence; normalized to maximal ATP response, DMSO zero; AID 651787;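 active means activation above the run cutoff, the mean activation over all tested wells plus 3 SD, cut at about 12% in these data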;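 further: 0% = DMSO wells and 100% = maximal ATP response on the peak over basal ratio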
TAAR1 desensitize – counter-screen for human TAAR1 agonists: agonists that desensitize TAAR1; shares compounds with TAAR1 agonist; CHO RD-HGA16 hTAAR1, Fluo-8 calcium, beta-PEA response inhibition; inhibition, % at 3 µM; 2,400 tested, 46% active;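 active means inhibition above the run cutoff, the mean inhibition of all test compounds plus 3 SD, cut at about 49% in these data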;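 further: beta-PEA stimulus applied at its EC80; loss of beta-PEA calcium signal after compound pretreatment read as receptor desensitization; 0% = DMSO with beta-PEA at EC80 and 100% = DMSO alone without agonist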
Ga16 nonsel ant – nonselective Ga16 antagonism, counter-screen; shares compounds with TAAR1 agonist; AID 651952; 2,400 tested, 39% active; CHO-Ga16 ATP-induced calcium, Fluo-8 fluorescence; inhibition, % at 3 µM;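 active means inhibition above the plate's mean compound inhibition plus 3 SD, computed per plate, cut at about 22% in these data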;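 further: 0% = EC80 ATP with DMSO and 100% = DMSO wells without ATP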
The depositor's hits bear a star; i = inactive; · = not tested or not shown. Only some compounds are listed: those with a hit (about 3.9% of all), similar ones and a draw of the others.

SMILES	TAAR1 agonist	CRFR2-BP ag	TAAR1 antag	CRFBP-R2 block	TMEM16A act	TMEM16A inh	TAAR1 ag confirm	Ga16 ag counter	TAAR1 desensitize	Ga16 nonsel ant
c1ccc(-c2nc(-c3ccccn3)no2)cc1	5.8	-2.0	-0.5	2.9	i	i	·	·	·	·
O=c1[nH]ncc(N/N=C/c2ccccc2)c1Cl	64.0*	-4.1	78.2*	-9.0	i	i	91.9*	2.4	92.8*	-3.0
OC(c1ccccc1)(c1ccccc1)C1CCN(CCCOc2cccc(F)c2)CC1	44.7*	·	39.7	·	·	·	16.4	9.6	13.7	16.2
O=c1[nH]c(CSc2ncn[nH]2)nc2ccccc12	42.4*	1.7	-22.7	-10.9	i	i	37.1	2.0	15.7	5.8
CCOC(=O)C1C(=O)NC(c2ccccc2)=NC1c1ccc(Br)cc1 (stereo unspecified)	3.2	-0.6	1.6	-22.2	i	i	·	·	·	·
O=C(Nc1ccc(Cl)c(C(F)(F)F)c1)NC1CC2CCCC(C1)N2C1CC1 (stereo unspecified)	68.4*	24.5	24.9	-7.6	i	i	70.5*	24.8*	41.5	25.4*
COc1cc(NC(=O)Nc2cccn3nc(COCCO)nc23)cc(OC)c1OC	2.2	·	-5.8	·	·	·	·	·	·	·
COCc1cc(C)nc(SCC[N+](C)(C)CC(=O)Nc2cccc(C(F)(F)F)c2)c1C#N	1.9	-0.3	-18.5	32.6	i	i	·	·	·	·
O=c1[nH]c(SCCOc2cccc3ccccc23)nc2ccccc12	2.3	1.4	-3.5	-28.4	i	i	·	·	·	·
COc1cccc(CC2(CO)CCCN(Cc3ccc(C)s3)C2)c1 (stereo unspecified)	3.4	-0.4	6.9	3.3	i	i	·	·	·	·
O=S1(=O)CCN(C2CCCCCCC2)CC1	1.1	-1.7	5.0	4.9	·	·	·	·	·	·
CCCCc1nc2sc3c(=O)[nH]c(=S)[nH]c3c2c2c1CCC2	1.4	1.5	-0.1	0.2	i	·	·	·	·	·
Nc1ccn([C@@H]2O[C@H](CNCc3cc(Cl)ccc3OCc3ccc(Cl)cc3)[C@@H](O)[C@H]2O)c(=O)n1	3.1	0.2	-2.9	-15.9	·	·	·	·	·	·
COc1ccc(NC(=O)COc2ccc(Br)cc2)c(OC)c1	67.9*	-1.1	66.8*	-7.5	i	i	42.9*	12.7*	28.7	-2.6
Cc1ccc(N2CN(CCc3ccccc3)CNC2=S)cc1	73.2*	-2.7	59.5*	-8.6	i	i	90.2*	-0.1	81.2*	7.6
Cc1ccc2[nH]c(=O)c(CN(CCc3ccccc3)Cc3nnnn3CC3CCCO3)cc2c1 (stereo unspecified)	87.4*	-2.4	78.5*	-24.5	i	i	53.8*	4.7	19.6	14.2
Cc1cc2nc3n(c2cc1C)CC1CC(C(=O)NCCc2cccs2)N(C)C31 (stereo unspecified)	101.2*	1.5	69.4*	-0.1	i	i	81.1*	2.0	70.5*	8.3
CC(=O)O[C@@]1(C)C[C@@H](O)[C@]2(O)C=CO[C@@H](O[C@@H]3O[C@H](CO)[C@@H](O)[C@H](O)[C@H]3O)[C@@H]21	4.6	0.2	-1.0	6.1	i	·	·	·	·	·
O=c1oc2ccccc2c(NCCc2ccccc2)c1[N+](=O)[O-]	63.4*	-0.7	17.5	19.2	i	i	70.5*	9.5	12.9	6.4
O=C(NCCc1ccccc1C(F)(F)F)C1CCC(=O)N(CCCN2CCCC2=O)C1 (stereo unspecified)	1.0	0.3	-24.0	-2.2	i	i	·	·	·	·
CCOC(=O)c1cc(NC(=O)c2cc(C)on2)cc(C(=O)OCC)c1	44.0*	2.0	26.1	-3.3	i	i	19.2	4.0	2.2	2.5
CCc1cc2c3c([nH]c2cc1S(=O)(=O)NCCCOC)CC(C)(C)CC3=O	-0.8	0.1	20.5	-8.2	i	i	·	·	·	·
N#C/C(=C/c1cn[nH]c1-c1cccc(Br)c1)C(=O)O	70.8*	-1.5	-1.5	-5.7	i	i	111.7*	51.7*	24.6	3.5
CCCn1nc(NS(=O)(=O)c2cccc3nonc23)c2cc3ccccc3nc21	-2.2	-6.2	-6.3	1.0	i	i	·	·	·	·
Nc1nonc1-n1nnc(C(=O)N/N=C/c2ccc(Br)cc2)c1-c1ccc2c(c1)OCO2	154.3*	1.7	93.1*	-86.4	i	i	149.9*	112.2*	96.5*	81.2*
SMILES	TAAR1 agonist	CRFR2-BP ag	TAAR1 antag	CRFBP-R2 block	TMEM16A act	TMEM16A inh	TAAR1 ag confirm	Ga16 ag counter	TAAR1 desensitize	Ga16 nonsel ant
COP(=O)(OC)c1nc(-c2cccc3ccccc23)oc1NCCc1ccccc1	74.5*	-0.9	75.2*	-12.7	i	i	88.2*	7.6	83.0*	27.0*
C=CCn1c(N)c(C(=O)Nc2ccc(C)cc2)sc1=S	62.1*	-0.4	40.0	-28.7	i	i	-3.8	-0.8	1.2	11.6
COc1ccc(C2=NOC(Cn3nc(-c4ccccc4)cc3C(=O)NCc3ccco3)C2)cc1 (stereo unspecified)	6.6	-0.3	37.5	8.5	i	·	·	·	·	·
CN1C(C(=O)NCCc2cccs2)CC2Cn3c(nc4cc5ccccc5cc43)C21 (stereo unspecified)	77.5*	-3.3	51.1*	-0.7	i	i	91.6*	14.7*	83.1*	11.4
COc1ccc(Cn2c(SCc3cc(C)ccc3C)nc3cc(OC)c(OC)cc3c2=N)cc1	32.3	1.7	-25.1	-30.2	i	i	·	·	·	·
O=c1cc(CSc2nnnn2-c2ccccc2)nc(Nc2ccc(F)cc2)[nH]1	66.5*	-1.8	31.6	4.4	i	i	97.2*	5.2	67.1*	25.6*
O=C1C(Cl)=C(NC(=O)c2ccccc2)C(=O)C(Cl)=C1NC(=O)c1ccccc1	53.0*	-0.5	69.5*	20.2	i	i	36.3	20.7*	55.0*	49.0*
Cc1cccc(NC(=O)N2CCc3ccccc3C2)c1C	79.8*	-1.2	51.8*	10.9	i	i	80.3*	0.8	28.9	-4.4
Cc1ccc(NNC(=O)c2cc(C(C)(C)C)nn2Cc2ccccc2)cc1	-2.9	-1.0	-22.0	-3.4	i	i	·	·	·	·
Cc1nc(C)c(NC(=O)OC(C)C)cc1NC(=O)OC(C)C	0.3	1.8	8.4	-8.4	i	i	·	·	·	·
CC(C)OC(=O)c1cccc(-c2ccc(C=O)o2)c1	-2.7	-0.2	-20.9	9.4	i	i	·	·	·	·
